One test deals with DU-145. Briefly: Cytotoxicity against human DU145 cells by SRB assay. Type of test: functional. A general note: Sulforhodamine B stains cellular protein and so reports cell mass.
For a further test, the system named is NCI-H460. Briefly: Cytotoxicity against human NCI-H460 cells by SRB assay. Format: functional.
For a further test, the system named is SK-OV-3. The test is described as follows: Cytotoxicity against human SKOV3 cells by SRB assay. Format: functional.
Test [1] can be described thus: Inhibition of bovine brain tubulin assembly after 20 mins. Also noted: species or system Bos taurus. A digest of the protocol: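 Bovine brain tubulin (10 µM) was preincubated with varying compound concentrations in glutamate buffer at 30 °C and then cooled to 0 °C. GTP was added, and the mixtures were warmed to 30 °C in a recording spectrophotometer. Assembly was followed turbidimetrically.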

The values below come from ChEMBL document CHEMBL1165983, “Regio- and stereospecific synthesis of mono-beta-d-glucuronic acid derivatives of combretastatin A-1” (J Nat Prod, 2010).

By GI50 is commonly meant the concentration at which growth is held to half of that of the control. A high value points to less potent growth inhibition. In general, pIC50 refers to the negative decadic logarithm of the IC50, by convention in mol/L. A higher pIC50 goes with a low IC50.

pIC50: −log10 of the molar value. Bounds are passed on as bounds.

Turning to `COc1cc(/C=C/c2ccc(OC)c(O[C@@H]3O[C@H](C(=O)O)[C@@H](O)[C@H](O)[C@H]3O)c2O)cc(OC)c1OC`, the GI50 is more than 98000 nM with DU-145, 26000 nM with NCI-H460 and more than 85000 nM in the test with SK-OV-3.

Take `COc1ccc(/C=C\c2cc(OC)c(OC)c(OC)c2)c(O[C@@H]2O[C@H](C(=O)O)[C@@H](O)[C@H](O)[C@H]2O)c1O`: the values for the GI50 in the test on DU-145, in the test with NCI-H460 and in the test with SK-OV-3 were 4400 nM, 3000 nM and 2300 nM, respectively.

Regarding `COc1ccc(/C=C/c2cc(OC)c(OC)c(OC)c2)c(O[C@@H]2O[C@H](C(=O)O)[C@@H](O)[C@H](O)[C@H]2O)c1O`, the GI50 is more than 88000 nM with DU-145, 26000 nM in the test with NCI-H460 and 30000 nM with SK-OV-3.

Take `COc1ccc(/C=C\c2cc(OC)c(OC)c(OC)c2)c(O)c1O` [COMBRETASTATIN A-1]: the GI50 in the test on DU-145 amounted to 13 nM; in the test on NCI-H460 it was 46 nM. Further, the pIC50 in test [1] is 5.96.

As for `COc1cc(/C=C\c2ccc(OC)c(O[C@@H]3O[C@H](C(=O)O)[C@@H](O)[C@H](O)[C@H]3O)c2O)cc(OC)c1OC`, the GI50 was 3300 nM in the test on DU-145, 1800 nM in the test with NCI-H460 and 2100 nM in the test with SK-OV-3.

In the test on DU-145, `COc1ccc(/C=C\c2cc(OC)c(OC)c(OC)c2)cc1O` [COMBRETASTATIN A4] gave a GI50 of 1 nM. That is a single-digit nanomolar value.
